Measurements from ChEMBL document CHEMBL4043304, “Synthesis and Evaluation of Hydrogen Peroxide Sensitive Prodrugs of Methotrexate and Aminopterin for the Treatment of Rheumatoid Arthritis” (J Med Chem, 2018).
In brackets after ≈: the same amount, converted by molar mass. Activity calls are given as the source filed them. The rule behind the calls is not given here.

How the values were obtained:
[1] = Kinetic solubility of the compound in DMSO/PBS mixture after 20 hrs by RP-UPLC-UV method; type: physicochemical
How it was run: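 100 µM compound in 1% DMSO/PBS pH 7.4, shaken 20 h at 37 °C. Centrifuged to remove insoluble material; supernatant quantified by RP-UPLC-UV at 306 nm. Triplicate.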

NCI-H460 = experiment: Cytotoxicity against human NCI-H460 cells assessed as decrease in cell viability after 48 hrs by MTS assay; type: functional, cell-based
How it was run: (§1)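 MCF-7 (DMEM) or NCI-H460 (RPMI), 10% FBS, seeded at 10^4 or 7×10^3 cells/well respectively and attached for 24 h. Exposed to serial compound concentrations for 48 h, then MTS read at 490 nm. DMSO ≤0.4% matched controls. Triplicate. IC50 by non-linear regression.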

MCF7 = experiment: Cytotoxicity against human MCF7 cells assessed as decrease in cell viability after 48 hrs by MTS assay; type: functional, cell-based; how it was run: as §1
Mus musculus [2] = experiment: Antiarthritic activity in collagen-induced DBA/1J mouse arthritis model assessed as decrease in incidence of arthritis at 7 mg/kg, ip administered daily for 2 weeks starting on day 27 post first immunization measured thrice per week during compound dosing relative to control; type: functional, organism-based
How it was run: (§2)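 Male DBA/1J mice (8–9 wk, n = 8/group). Arthritis induced by intradermal tail-base immunization with 100 µg chicken type-II collagen in CFA on day −1, with a 50 µg boost on day 21. Daily i.p. dosing in 2% DMSO/PBS for 14 days from day 27. Blinded scoring three times weekly, 0–15 per limb (max 60). Vehicle group as control. Mann-Whitney test.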

Mus musculus [3] = experiment: Antiarthritic activity in collagen-induced DBA/1J mouse arthritis model assessed as reduction of macroscopic score at 7 mg/kg, ip administered daily for 2 weeks starting on day 27 post first immunization measured thrice per week during compound dosing relative to control; type: functional, organism-based; how it was run: as §2
Mus musculus [4] = experiment: Toxicity in collagen-induced DBA/1J mouse arthritis model assessed as decrease in body weight at 7 mg/kg, ip administered daily for 2 weeks starting on day 27 post first immunization measured thrice per week during compound dosing; type: organism-based; details: in vivo, 336 h
How it was run: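 CIA in male DBA/1J mice (8–9 wk, n = 8/group) from chicken type-II collagen/CFA immunization (day −1, boost day 21). Daily i.p. dosing in 2% DMSO/PBS for 14 days starting day 27. Body weight recorded three times weekly as a general-health indicator, compared with vehicle. Data are mean ± SEM.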

[5] = Prodrug activation in DMSO/PBS mixture assessed as formation of Dimethyl (4-(((2,4-Diaminopteridin-6-yl)methyl)(methyl)amino)-benzoyl)-L-glutamate at 50 uM after <3 hrs in presence of 0.5 mM H2O2 by RP-UPLC-MS method
How it was run: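 50 µM prodrug in 30% DMSO/PBS pH 7.4 at 37 °C with diclofenac internal standard. Started with H2O2 at 0.5 mM final. Sampled 5 min to 4 h (some compounds to 48 h). RP-UPLC-UV at 306 nm. No-H2O2 control run in parallel. Triplicate.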

In the case of `CN(Cc1cnc2nc(N)nc(N)c2n1)c1ccc(C(=O)N[C@@H](CCC(=O)O)C(=O)O)cc1` [METHOTREXATE], the solubility kinetic at 20 h ([1]; read-out: Kinetic_solubility) is reported as 2140 µM (≈ 971 µg/mL), the Activity (NCI-H460) is reported as “Active” and the Activity (MCF7) is reported as “Active”. The Activity (Mus musculus [2]) was “Active”, the Activity (Mus musculus [3]) was “Active” and the Activity (Mus musculus [4]) was “Toxic”.
For `COC(=O)CC[C@H](NC(=O)c1ccc(N(C)Cc2cnc3nc(N)nc(NC(=O)OCc4ccc(B(O)O)c(F)c4)c3n2)cc1)C(=O)OC`, the Drug metabolism [5] was > 95% and the solubility kinetic at 20 h [1] was 4.6 µM (≈ 3.12 µg/mL).
For `COC(=O)CC[C@H](NC(=O)c1ccc(N(C)Cc2cnc3nc(N)nc(NC(=O)OCc4ccc(B(O)O)cc4)c3n2)cc1)C(=O)OC`, the Drug metabolism [5] was > 95% and the solubility kinetic at 20 h ([1]; read-out: Kinetic_solubility) was 3 µM (≈ 1.98 µg/mL).
In the case of `COC(=O)CC[C@H](NC(=O)c1ccc(N(C)Cc2cnc3nc(N)nc(NC(=O)OCc4ccc(B(O)O)c(C)c4)c3n2)cc1)C(=O)OC`, the Drug metabolism [5] is reported as > 95%.
